Measurements published in article PMC7144688 (Cell chemical biology, 2020).

Legend:
androgen receptor (AR) = assay: AR-mediated transcription assay in MDA-kb2 cells; type: cell-based, human; details: 0.2 nM DHT, 20 h
In short: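 MDA-kb2 cells carrying a stable androgen/glucocorticoid-responsive firefly luciferase reporter were seeded at 20,000 cells/well in Leibovitz's L-15 with 10% charcoal-stripped FBS (0% CO2) and grown to 80% confluence. Cells were co-treated with DHT and graded test compound for 20 h, lysed in Bright-Glo reagent for 4 min at room temperature, and luminescence was read.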

[1] = target: Aha1-stimulated Hsp90 (ASH) ATPase activity (Homo sapiens, UniProt O95433+P08238); assay: Aha1-stimulated Hsp90; type: biochemical
Aha1-stimulated Hsp90 (ASH) ATPase activity, sequence (O95433 whole entry): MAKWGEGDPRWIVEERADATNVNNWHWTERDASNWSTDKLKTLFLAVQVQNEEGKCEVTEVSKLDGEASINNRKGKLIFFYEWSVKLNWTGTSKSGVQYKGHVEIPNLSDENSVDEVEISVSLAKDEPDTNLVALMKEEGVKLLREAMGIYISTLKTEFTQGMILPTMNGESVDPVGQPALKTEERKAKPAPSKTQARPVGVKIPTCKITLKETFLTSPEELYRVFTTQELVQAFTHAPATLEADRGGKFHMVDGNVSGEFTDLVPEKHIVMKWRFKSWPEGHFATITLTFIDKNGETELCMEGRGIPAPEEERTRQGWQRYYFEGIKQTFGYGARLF
Aha1-stimulated Hsp90 (ASH) ATPase activity, sequence (P08238 whole entry): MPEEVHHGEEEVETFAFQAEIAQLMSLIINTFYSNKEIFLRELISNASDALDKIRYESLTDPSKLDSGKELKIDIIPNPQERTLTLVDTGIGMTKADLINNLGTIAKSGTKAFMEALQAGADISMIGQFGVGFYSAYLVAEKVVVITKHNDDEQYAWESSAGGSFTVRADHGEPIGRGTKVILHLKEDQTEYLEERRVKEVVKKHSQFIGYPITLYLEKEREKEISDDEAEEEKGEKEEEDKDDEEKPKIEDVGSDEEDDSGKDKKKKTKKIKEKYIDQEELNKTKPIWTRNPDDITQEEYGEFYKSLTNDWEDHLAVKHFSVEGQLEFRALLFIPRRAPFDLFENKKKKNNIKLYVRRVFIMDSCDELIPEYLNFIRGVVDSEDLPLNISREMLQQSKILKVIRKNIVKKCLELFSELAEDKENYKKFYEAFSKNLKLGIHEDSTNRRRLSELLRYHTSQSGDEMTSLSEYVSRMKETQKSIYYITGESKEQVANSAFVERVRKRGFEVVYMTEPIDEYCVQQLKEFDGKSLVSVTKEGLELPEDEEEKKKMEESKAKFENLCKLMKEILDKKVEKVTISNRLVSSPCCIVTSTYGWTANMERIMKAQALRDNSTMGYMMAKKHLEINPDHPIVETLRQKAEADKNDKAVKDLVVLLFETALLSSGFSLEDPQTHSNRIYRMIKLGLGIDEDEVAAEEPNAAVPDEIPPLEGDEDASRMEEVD

[2] = target: 6P chaperone complex (Hsp90, Hsp70, Hop, BAG1, Aha1 & Hsp40) refolding of FLuc (Homo sapiens, UniProt O95433+P08238+P0DMV8); assay: In vitro refolding of heat-denatured firefly luciferase by 6P chaperone complex; type: biochemical; details: 15 μM
6P chaperone complex (Hsp90, Hsp70, Hop, BAG1, Aha1 & Hsp40) refolding of FLuc, sequence (O95433 whole entry): as the sequence (O95433 whole entry) above
6P chaperone complex (Hsp90, Hsp70, Hop, BAG1, Aha1 & Hsp40) refolding of FLuc, sequence (P08238 whole entry): as the sequence (P08238 whole entry) above
6P chaperone complex (Hsp90, Hsp70, Hop, BAG1, Aha1 & Hsp40) refolding of FLuc, sequence (P0DMV8 whole entry): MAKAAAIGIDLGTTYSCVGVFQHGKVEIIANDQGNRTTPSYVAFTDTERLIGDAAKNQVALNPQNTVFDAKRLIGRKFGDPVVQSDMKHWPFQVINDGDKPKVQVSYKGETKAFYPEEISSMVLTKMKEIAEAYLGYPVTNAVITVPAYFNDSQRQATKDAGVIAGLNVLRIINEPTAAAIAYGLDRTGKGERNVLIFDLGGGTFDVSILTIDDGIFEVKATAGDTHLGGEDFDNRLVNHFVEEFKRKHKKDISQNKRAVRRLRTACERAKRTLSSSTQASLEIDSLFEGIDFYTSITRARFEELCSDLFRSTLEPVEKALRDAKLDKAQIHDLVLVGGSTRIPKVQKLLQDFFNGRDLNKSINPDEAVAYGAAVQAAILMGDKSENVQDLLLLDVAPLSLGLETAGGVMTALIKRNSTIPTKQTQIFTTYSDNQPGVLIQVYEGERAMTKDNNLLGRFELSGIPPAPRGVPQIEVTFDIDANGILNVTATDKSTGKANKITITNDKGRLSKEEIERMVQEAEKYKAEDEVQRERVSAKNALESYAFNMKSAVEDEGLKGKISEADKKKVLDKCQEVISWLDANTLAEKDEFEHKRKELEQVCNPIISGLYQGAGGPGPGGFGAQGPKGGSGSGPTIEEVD

human Hsp90β = human Hsp90β (human, UniProt P08238 1-724); assay: other fluorescence titration
human Hsp90β, sequence (P08238 whole entry): as the sequence (P08238 whole entry) above

In the case of C=CCNC1=C2C[C@@H](C)C[C@H](OC)[C@H](O)[C@@H](C)/C=C(\C)[C@H](OC(N)=O)[C@@H](OC)/C=C\C=C(/C)C(=O)NC(=CC1=O)C2=O [17-AAG], the “IC50 of AR-dependent luciferase expression” value (androgen receptor (AR)) is reported as “better than that of the Hsp90i 17-AAG”.

For COC1=C2C[C@@H](C)C[C@H](OC)[C@H](O)[C@@H](C)/C=C(\C)[C@H](OC(N)=O)[C@@H](OC)/C=C\C=C(/C)C(=O)NC(=CC1=O)C2=O [GA, geldanamycin], the “activity in ASH assay (screen)” value [1] was “failed to completely inhibit the ASH activity” and the “reduction in FLuc refolding” value [2] was 25%.

For O=C(Nc1cccc(Cl)c1Cl)C1CCCCC1 [MJC13], the “IC50 of AR-dependent luciferase expression” value (androgen receptor (AR)) was “similar”.

With CCn1c(=O)/c(=C2\Sc3cc(Cl)ccc3N2C)s/c1=C\c1scc[n+]1Cc1ccccc1.[Cl-] [JG98] the “effect on FLuc refolding” value [2] was “completely block”.

B1: acrylodan-labeled CTD of Aha1 (domain or fragment, human, UniProt O95433 164-338, looked up)
chain: ILPTMNGESVDPVGQPALKTEERKAKPAPSKTQARPVGVKIPTCKITLKETFLTSPEELYRVFTTQELVQAFTHAPATLEADRGGKFHMVDGNVSGEFTDLVPEKHIVMKWRFKSWPEGHFATITLTFIDKNGETELCMEGRGIPAPEEERTRQGWQRYYFEGIKQTFGYGARLF
modifications: acrylodan on cysteine residues
B1: binds (human Hsp90β).
